In ChEMBL document CHEMBL1142961, “Novel selective inhibitors of the zinc plasmodial aminopeptidase PfA-M1 as potential antimalarial agents” (J Med Chem, 2007):

Legend:
[1] = target: T1, Aminopeptidase N (Plasmodium falciparum FcB1/Columbia) (UniProt O96935); test: Inhibition of Plasmodium falciparum FcB1 M1 aminopeptidase at 10 uM
T1 sequence (whole entry): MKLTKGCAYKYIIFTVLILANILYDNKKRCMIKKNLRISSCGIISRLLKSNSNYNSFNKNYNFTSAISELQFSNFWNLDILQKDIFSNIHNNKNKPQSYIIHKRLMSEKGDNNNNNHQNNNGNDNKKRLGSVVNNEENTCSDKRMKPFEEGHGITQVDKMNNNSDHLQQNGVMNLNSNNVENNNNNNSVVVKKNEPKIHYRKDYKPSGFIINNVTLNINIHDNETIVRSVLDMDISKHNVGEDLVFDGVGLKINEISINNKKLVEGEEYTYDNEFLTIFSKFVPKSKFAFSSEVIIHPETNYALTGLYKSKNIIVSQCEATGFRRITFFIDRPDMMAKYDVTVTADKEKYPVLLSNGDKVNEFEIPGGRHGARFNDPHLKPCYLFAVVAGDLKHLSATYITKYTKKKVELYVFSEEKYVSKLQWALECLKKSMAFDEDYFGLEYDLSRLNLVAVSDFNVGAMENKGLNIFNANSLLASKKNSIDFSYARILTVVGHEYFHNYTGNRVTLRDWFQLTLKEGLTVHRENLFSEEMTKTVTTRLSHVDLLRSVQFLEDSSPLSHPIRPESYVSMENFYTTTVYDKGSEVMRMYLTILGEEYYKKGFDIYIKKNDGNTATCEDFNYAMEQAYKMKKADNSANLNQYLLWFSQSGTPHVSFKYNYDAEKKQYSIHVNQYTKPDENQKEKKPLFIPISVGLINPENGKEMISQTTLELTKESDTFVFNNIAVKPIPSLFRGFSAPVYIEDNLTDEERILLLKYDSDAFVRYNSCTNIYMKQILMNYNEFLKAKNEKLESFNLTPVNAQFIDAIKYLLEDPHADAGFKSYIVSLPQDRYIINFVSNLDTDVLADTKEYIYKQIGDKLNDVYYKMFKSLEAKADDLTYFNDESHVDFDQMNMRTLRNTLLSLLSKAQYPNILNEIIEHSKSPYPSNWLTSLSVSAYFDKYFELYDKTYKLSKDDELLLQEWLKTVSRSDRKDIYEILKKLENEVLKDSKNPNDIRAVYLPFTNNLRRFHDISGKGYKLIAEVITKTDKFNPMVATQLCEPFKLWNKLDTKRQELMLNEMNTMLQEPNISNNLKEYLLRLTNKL
Outline: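 Native enzyme purified from P. falciparum FcB1, diluted 10-fold in 25 mM Tris-HCl pH 7.4. Preincubated with inhibitor for 10 min at room temperature, then Leu-pNA substrate added (0.3 mM stock, Km 0.099 mM). Kinetics followed at 405 nm at room temperature. Initial velocities normalized to a no-inhibitor control. Single-point screen at 10 µM; IC50 from velocity versus inhibitor concentration curves. Bestatin used as reference.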

[2] = target: T2, Aminopeptidase N (Sus scrofa) (UniProt P15145); test: Inhibition of pig kidney microsomal APN at 10 uM
T2 sequence (whole entry): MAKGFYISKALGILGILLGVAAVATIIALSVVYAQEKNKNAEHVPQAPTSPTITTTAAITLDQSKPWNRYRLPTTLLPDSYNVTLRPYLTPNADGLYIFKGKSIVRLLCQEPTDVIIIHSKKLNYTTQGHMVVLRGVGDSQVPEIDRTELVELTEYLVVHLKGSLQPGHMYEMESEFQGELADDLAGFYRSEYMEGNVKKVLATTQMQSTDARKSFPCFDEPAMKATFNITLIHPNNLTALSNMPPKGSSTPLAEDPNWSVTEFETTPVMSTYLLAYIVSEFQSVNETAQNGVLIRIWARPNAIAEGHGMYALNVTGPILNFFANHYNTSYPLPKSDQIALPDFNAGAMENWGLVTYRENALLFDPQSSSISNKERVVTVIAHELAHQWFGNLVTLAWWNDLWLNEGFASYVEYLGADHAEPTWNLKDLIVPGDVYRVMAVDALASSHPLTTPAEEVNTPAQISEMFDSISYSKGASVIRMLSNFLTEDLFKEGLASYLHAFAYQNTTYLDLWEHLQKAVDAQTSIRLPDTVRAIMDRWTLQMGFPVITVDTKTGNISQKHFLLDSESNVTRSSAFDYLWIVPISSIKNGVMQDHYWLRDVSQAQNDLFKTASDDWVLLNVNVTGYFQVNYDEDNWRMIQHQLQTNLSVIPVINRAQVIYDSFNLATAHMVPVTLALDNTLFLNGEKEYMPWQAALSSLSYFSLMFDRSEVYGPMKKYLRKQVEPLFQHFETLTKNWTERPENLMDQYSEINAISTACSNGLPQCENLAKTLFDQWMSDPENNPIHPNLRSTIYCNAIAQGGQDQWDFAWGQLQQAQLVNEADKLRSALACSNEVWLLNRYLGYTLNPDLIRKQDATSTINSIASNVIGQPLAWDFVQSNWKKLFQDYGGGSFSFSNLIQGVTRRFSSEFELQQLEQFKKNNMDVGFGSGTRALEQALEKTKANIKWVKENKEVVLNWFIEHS
Outline: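 Porcine kidney microsomal APN (ammonium sulfate suspension) diluted 600-fold in 25 mM Tris-HCl pH 7.4. Preincubated with inhibitor for 10 min at room temperature, then Leu-pNA added (0.3 mM stock). Hydrolysis followed at 405 nm at room temperature. Rates normalized to a no-inhibitor control. Single point at 10 µM; IC50 from concentration-velocity curves. Bestatin used as reference.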

inhibition [1]	inhibition [2]	SMILES
45%	28%	CC(C)CN(CCCCc1ccccc1)C(=O)C(Cc1ccccc1)C(=O)NO (stereo unspecified)
-5%	10%	NC(C(=O)NO)C(=O)N1CCN(C(c2ccccc2)c2ccccc2)CC1 (stereo unspecified)
41%	81%	O=C(NO)C(Cc1cccc(Oc2ccccc2)c1)C(=O)NCc1cccc(-c2ccccc2)c1 (stereo unspecified)
6%	55%	NC(C(=O)NO)C(=O)NCc1ccc(C(F)(F)F)cc1 (stereo unspecified)
76%	102%	CC(C)CC(C(=O)NO)C(=O)NCCC(c1ccccc1)c1ccccc1 (stereo unspecified)
5%	32%	O=C(CC(=O)N(CCc1ccccc1)Cc1ccccc1)NO
20%	46%	O=C(NO)C(Cc1ccccc1)C(=O)N1CCN(c2ccccc2)CC1 (stereo unspecified)
2%	37%	NC(C(=O)NO)C(=O)N[C@H]1CCN(Cc2ccccc2)C1 (stereo partly specified)
10%	77%	NC(C(=O)NO)C(=O)NCc1ccccc1 (stereo unspecified)
69%	95%	CC(C)CC(C(=O)NO)C(=O)NCc1cccc(-c2ccccc2)c1 (stereo unspecified)
28%	66%	O=C(CC(=O)NCc1cccc(-c2ccccc2)c1)NO
59%	76%	O=C(NO)C(Cc1ccccc1)C(=O)NCCNc1cccc2ccccc12 (stereo unspecified)
43%	72%	O=C(NO)C(Cc1cccc(Oc2ccccc2)c1)C(=O)NC1Cc2ccccc2C1 (stereo unspecified)
44%	55%	O=C(CC(=O)NCc1cccc(Oc2ccccc2)c1)NO
9%	23%	Cc1ccccc1CNC(=O)C(N)C(=O)NO (stereo unspecified)
3%	18%	CN(CCCNC(=O)C(N)C(=O)NO)c1ccccc1 (stereo unspecified)
86%	89%	CN(Cc1ccccc1)C(=O)C(Cc1cccc(Oc2ccccc2)c1)C(=O)NO (stereo unspecified)
21%	14%	O=C(CC(=O)N1CCN(C(c2ccccc2)c2ccccc2)CC1)NO
-2%	19%	CC(C)CC(C(=O)NO)C(=O)N1CCN(C(c2ccccc2)c2ccccc2)CC1 (stereo unspecified)
12%	10%	CN(CCCCc1ccccc1)C(=O)C(N)C(=O)NO (stereo unspecified)
67%	46%	CN(CCCNC(=O)C(Cc1ccccc1)C(=O)NO)c1ccccc1 (stereo unspecified)
-6%	41%	O=C(NO)C(Cc1cccc(Oc2ccccc2)c1)C(=O)N1CCN(C(c2ccccc2)c2ccccc2)CC1 (stereo unspecified)
51%	31%	NC(C(=O)NO)C(=O)NCc1cccc(Oc2ccccc2)c1 (stereo unspecified)
8%	62%	NC(C(=O)NO)C(=O)NCCC(c1ccccc1)c1ccccc1 (stereo unspecified)

Further lines, the compound ahead of its results:

SMILES	inhibition [1]	inhibition [2]
O=C(NO)C(Cc1cccc(Oc2ccccc2)c1)C(=O)NC1CCN(Cc2ccccc2)CC1 (stereo unspecified)	5%	72%
CC(C)CC(C(=O)NO)C(=O)N(CCCCc1ccccc1)CC(C)C (stereo unspecified)	42%	60%
O=C(NO)C(Cc1cccc(Oc2ccccc2)c1)C(=O)N1CCC2(CC1)C(=O)NCN2c1ccccc1 (stereo unspecified)	65%	70%
CC(C)CC(C(=O)NO)C(=O)NCCc1ccccn1 (stereo unspecified)	30%	86%
O=C(CC(=O)N[C@H]1CCN(Cc2ccccc2)C1)NO	-3%	19%
O=C(CC(=O)N1CCN(c2ccccc2)CC1)NO	-9%	11%
CC(C)CC(C(=O)NO)C(=O)N1CCN(c2ccccc2)CC1 (stereo unspecified)	38%	103%
CC(C)CC(C(=O)NO)C(=O)NCc1cccnc1 (stereo unspecified)	-4%	30%
CC(C)CC(C(=O)NO)C(=O)N(C)CCCCc1ccccc1 (stereo unspecified)	2%	20%
O=C(CC(=O)N1CCC(n2c(=O)[nH]c3ccccc32)CC1)NO	6%	19%
CN(CCCNC(=O)CC(=O)NO)c1ccccc1	22%	32%
CC(C)CC(C(=O)NO)C(=O)N[C@H]1CCN(Cc2ccccc2)C1 (stereo partly specified)	58%	86%
CC(C)CC(C(=O)NO)C(=O)NCCCN(C)c1ccccc1 (stereo unspecified)	66%	81%
NC(C(=O)NO)C(=O)N1CCc2ccccc2C1 (stereo unspecified)	49%	32%
CC(C)CC(C(=O)NO)C(=O)N(C)Cc1ccccc1 (stereo unspecified)	23%	37%
O=C(CC(=O)N1CCN(Cc2ccccc2)CC1)NO	8%	23%
O=C(CC(=O)NCc1ccc(C(F)(F)F)cc1)NO	1%	40%

SMILES	inhibition [1]	inhibition [2]
Cc1ccccc1CNC(=O)C(CC(C)C)C(=O)NO (stereo unspecified)	88%	98%
O=C(CC(=O)N1CCC2(CC1)C(=O)NCN2c1ccccc1)NO	5%	19%
O=C(NO)C(Cc1cccc(Oc2ccccc2)c1)C(=O)N1CCN(c2ccccc2)CC1 (stereo unspecified)	38%	63%
O=C(CC(=O)NCCCc1ccccc1)NO	2%	15%
O=C(CC(=O)NCCCCc1ccccc1)NO	19%	36%
NC(C(=O)NO)C(=O)N1CCC(n2c(=O)[nH]c3ccccc32)CC1 (stereo unspecified)	12%	34%
NC(C(=O)NO)C(=O)N1CCN(Cc2ccc3c(c2)OCO3)CC1 (stereo unspecified)	-3%	23%
O=C(CC(=O)NCCc1ccccn1)NO	-2%	16%
CC(C)CC(C(=O)NO)C(=O)N1CCc2ccccc2C1 (stereo unspecified)	74%	90%
NC(C(=O)NO)C(=O)NCc1cccnc1 (stereo unspecified)	-6%	24%
O=C(CC(=O)NCc1cccnc1)NO	3%	18%
O=C(NO)C(Cc1ccccc1)C(=O)N1CCN(Cc2ccc3c(c2)OCO3)CC1 (stereo unspecified)	53%	29%
O=C(NO)C(Cc1cccc(Oc2ccccc2)c1)C(=O)N1CCN(Cc2ccccc2)CC1 (stereo unspecified)	84%	47%
O=C(CC(=O)NCCc1ccccc1)NO	-2%	27%
O=C(CC(=O)NCc1ccc(F)cc1)NO	6%	16%
CC(C)CC(C(=O)NO)C(=O)NCc1ccc(C(F)(F)F)cc1 (stereo unspecified)	24%	45%
CC(C)CN(CCCCc1ccccc1)C(=O)C(Cc1cccc(Oc2ccccc2)c1)C(=O)NO (stereo unspecified)	36%	52%
